In ChEMBL document CHEMBL1629447, “Antitumor agents 286. Design, synthesis, and structure-activity relationships of 3'R,4'R-disubstituted-2',2'-dimethyldihydropyrano[2,3-f]chromone (DSP) analogues as potent chemosensitizers to overcome multidrug resistance” (2010):
Values after ≈ are worked out from the molar mass of the structure shown. Active and inactive are the calls of the source. No cut-off for these calls is given here.

Assays:
KBVIN [1] = test: Inhibition of Pgp-mediated multidrug resistance in human KBVIN cells assessed as chemosensitization activity measured by increase in vincristine-induced cytotoxicity at 1 ug/mL by SRB assay relative to untreated control; assay type: cell-based
[2] = Cytotoxicity in human KBVIN cells by SRB assay; assay type: functional
Summary of the method: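 Cellular protein read by sulforhodamine B staining, absorbance 562 nm. GI50 is the concentration giving 50% lower absorbance than untreated cells, taken from replicate dose-response curves.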

KBVIN [3] = test: Inhibition of Pgp in human KBVIN cells assessed as facilitation of in calcein-AM accumulation by […]; assay type: cell-based
Summary of the method: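 KB-Vin (MDR) cells, 10,000 per well, adhered one day in medium with 5% FBS. Pre-exposed to test compound at several concentrations for 30 min at 37 °C, then given fresh medium with 1 μM calcein-AM plus compound for 30 min at 37 °C. Washed with cold PBS in low light, lysed in 20 mM Tris-HCl, fluorescence read Ex 494/Em 517 nm. Verapamil as inhibitor control; two or more independent experiments.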

SMILES	fold change (FC) (KBVIN [1])	GI50 [2]	inhibition (KBVIN [3])
CCc1ccc(C(=O)O[C@@H]2c3c(ccc4c(=O)cc(CC)oc34)OC(C)(C)[C@@H]2OC(=O)c2ccc(CC)cc2)cc1	20.3	> 13.6 µg/mL	–
CCc1cc(=O)c2ccc3c(c2o1)[C@@H](OC(=O)c1ccccc1)[C@@H](OC(=O)c1ccccc1)C(C)(C)O3	< 12.2	8.79 µg/mL (≈ 17.6 µM)	–
CCc1cc(=O)c2ccc3c(c2o1)[C@@H](OC(=O)c1ccccc1OC)[C@@H](OC(=O)c1ccccc1OC)C(C)(C)O3	28.1	> 31.5 µg/mL	–
CCc1cc(=O)c2ccc3c(c2o1)[C@@H](OC(=O)c1ccc(C#N)cc1)[C@@H](OC(=O)c1ccc(C#N)cc1)C(C)(C)O3	188	> 5.5 µg/mL	Active
CCc1cc(=O)c2ccc3c(c2o1)[C@@H](OC(=O)C1CCCCC1)[C@@H](OC(=O)C1CCCCC1)C(C)(C)O3	< 12.2	> 20 µg/mL	–
CCc1cc(=O)c2ccc3c(c2o1)[C@@H](OC(=O)CCc1ccccc1)[C@@H](OC(=O)CCc1ccccc1)C(C)(C)O3	106	10.1 µg/mL (≈ 18.2 µM)	–
CCc1cc(=O)c2ccc3c(c2o1)[C@@H](OC(=O)c1ccccc1C(F)(F)F)[C@@H](OC(=O)c1ccccc1C(F)(F)F)C(C)(C)O3	< 12.2	> 31.5 µg/mL	–
CCc1cc(=O)c2ccc3c(c2o1)[C@@H](OC(=O)Cc1ccc(OC)cc1)[C@@H](OC(=O)Cc1ccc(OC)cc1)C(C)(C)O3	34.4	13.3 µg/mL (≈ 22.7 µM)	–
CCc1cc(=O)c2ccc3c(c2o1)[C@@H](OC(=O)c1ccc(C(F)(F)F)cc1)[C@@H](OC(=O)c1ccc(C(F)(F)F)cc1)C(C)(C)O3	16.3	> 31.5 µg/mL	–
CCc1cc(=O)c2ccc3c(c2o1)[C@@H](OC(=O)/C=C/c1ccccc1)[C@@H](OC(=O)/C=C/c1ccccc1)C(C)(C)O3	222	9.44 µg/mL (≈ 17.1 µM)	–
CCCCN(CCCC)C(=O)O[C@@H]1c2c(ccc3c(=O)cc(CC)oc23)OC(C)(C)[C@@H]1OC(=O)N(CCCC)CCCC	< 12.2	> 20 µg/mL	–
CCc1cc(=O)c2ccc3c(c2o1)[C@@H](OC(=O)c1ccc(C)cc1)[C@@H](OC(=O)c1ccc(C)cc1)C(C)(C)O3	349	20.6 µg/mL (≈ 39.1 µM)	–
CCc1cc(=O)c2ccc3c(c2o1)[C@@H](OC(=O)N(CC)CC)[C@@H](OC(=O)N(CC)CC)C(C)(C)O3	116	> 20 µg/mL	–
COc1ccc(CCN(C)CCCC(C#N)(c2ccc(OC)c(OC)c2)C(C)C)cc1OC (configuration not stated) [VERAPAMIL]	141	> 31.5 µg/mL	–
CCc1cc(=O)c2ccc3c(c2o1)[C@@H](OC(=O)c1cccc(C#N)c1)[C@@H](OC(=O)c1cccc(C#N)c1)C(C)(C)O3	160	> 2.5 µg/mL	–
CCc1cc(=O)c2ccc3c(c2o1)[C@@H](OC(=O)c1cccc(OC)c1)[C@@H](OC(=O)c1cccc(OC)c1)C(C)(C)O3	27.1	> 35.8 µg/mL	–
CCc1cc(=O)c2ccc3c(c2o1)[C@@H](OCc1ccccc1)[C@@H](OCc1ccccc1)C(C)(C)O3	40.7	> 15.7 µg/mL	–
CCc1cc(=O)c2ccc3c(c2o1)[C@@H](OC(=O)c1ccc(OC)cc1)[C@@H](OC(=O)c1ccc(OC)cc1)C(C)(C)O3	257	9 µg/mL (≈ 16.1 µM)	Active
CCc1cc(=O)c2ccc3c(c2o1)[C@@H](OC(=O)N(C)C)[C@@H](OC(=O)N(C)C)C(C)(C)O3	< 12.2	> 20 µg/mL	–
CCc1cc(=O)c2ccc3c(c2o1)[C@@H](OC(=O)c1ccc([N+](=O)[O-])cc1)[C@@H](OC(=O)c1ccc([N+](=O)[O-])cc1)C(C)(C)O3	203	> 34 µg/mL	–
CCc1cc(=O)c2ccc3c(c2o1)[C@@H](OC(=O)N1CCCCC1)[C@@H](OC(=O)N1CCCCC1)C(C)(C)O3	22.2	> 20 µg/mL	–
CCc1cc(=O)c2ccc3c(c2o1)[C@@H](OC(=O)Cc1ccccc1)[C@@H](OC(=O)Cc1ccccc1)C(C)(C)O3	81.3	8.33 µg/mL (≈ 15.8 µM)	–
CCc1cc(=O)c2ccc3c(c2o1)[C@@H](OC(=O)c1cccc(C(F)(F)F)c1)[C@@H](OC(=O)c1cccc(C(F)(F)F)c1)C(C)(C)O3	< 12.2	> 31.5 µg/mL	–
CCc1cc(=O)c2ccc3c(c2o1)[C@@H](OC(=O)/C=C/c1ccc(OC)cc1)[C@@H](OC(=O)/C=C/c1ccc(OC)cc1)C(C)(C)O3	287	> 36.4 µg/mL	–
CCc1cc(=O)c2ccc3c(c2o1)[C@@H](OC(=O)N1CCCC1)[C@@H](OC(=O)N1CCCC1)C(C)(C)O3	24.9	> 20 µg/mL	–
